Screening data (PubChem)
ATG4B inh: ATG4B (human) cysteine protease inhibition | inhibition, % at 8.33 µM | AID 504462 | ATG4B cleavage of LC3-PLA2, NBD-HPC fluorescence, 1 h | 0.51% of 340,000 active; in the data active means inhibition above about 40%
Target sequence (Q9Y4P1 whole entry, looked up): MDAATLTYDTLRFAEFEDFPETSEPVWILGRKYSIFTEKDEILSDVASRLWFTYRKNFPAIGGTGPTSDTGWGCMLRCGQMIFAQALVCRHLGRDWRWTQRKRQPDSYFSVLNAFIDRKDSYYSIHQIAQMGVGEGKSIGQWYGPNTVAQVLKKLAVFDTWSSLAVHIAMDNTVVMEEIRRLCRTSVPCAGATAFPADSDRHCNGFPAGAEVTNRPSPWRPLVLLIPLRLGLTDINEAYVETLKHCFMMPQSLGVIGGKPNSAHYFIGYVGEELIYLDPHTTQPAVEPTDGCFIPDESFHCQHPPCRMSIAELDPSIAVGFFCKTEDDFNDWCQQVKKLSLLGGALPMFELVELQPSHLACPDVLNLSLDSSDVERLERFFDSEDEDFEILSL
CSN deneddyl inh: blocks human CSN-mediated cullin deneddylation; AID 651999; Purified CSN, SCF-Nedd8-OG deneddylation, fluorescence polarization; inhibition, % at 12.5 µM; 0.38% of 360,000 active;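 active means pattern-corrected inhibition above about 35%, with an unprinted fluorescence ratio check between 0.5 and 1.5, limit read from the data, passing the limit was not always enough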
Target sequence (Q92905 whole entry, looked up, one chain of several): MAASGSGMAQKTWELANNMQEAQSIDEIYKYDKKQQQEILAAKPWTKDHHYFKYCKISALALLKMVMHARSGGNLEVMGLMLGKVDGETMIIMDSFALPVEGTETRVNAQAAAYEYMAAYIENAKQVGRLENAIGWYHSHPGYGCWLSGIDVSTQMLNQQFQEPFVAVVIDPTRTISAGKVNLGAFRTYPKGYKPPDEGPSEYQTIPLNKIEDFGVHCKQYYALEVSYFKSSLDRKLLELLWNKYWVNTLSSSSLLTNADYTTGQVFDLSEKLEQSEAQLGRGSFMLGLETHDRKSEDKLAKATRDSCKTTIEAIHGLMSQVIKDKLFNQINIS
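test system = HEK293T-derived human Csn5 enzyme | amount = 0.24 nM Csn5 enzyme, final concentration | medium = Tris/NaCl/DTT buffer, pH 7.5 | schedule = 90 min reaction at room temperature | signal = FP | evaluation = inhibition of Csn5 cleavage, % | compound dosing = single dose of 12.5 µM compound with 0.25% DMSO | probe or stimulus = 10 nM SCFSkp2-Nedd8OG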
UHRF1 binding: human UHRF1 methylated DNA binding inhibitors. Q96T88. UHRF1 binding to methylated oligo, TR-FRET. AID 687016. inhibition, % at 4.4 µM. 0.75% of 370,000 active; in the data active means inhibition above about 21%;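 further: UHRF1 SRA domain binding a hemimethylated CpG hairpin DNA probe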
LEDGF integ inh: blocks HIV-1 LEDGF/p75-dependent DNA integration; inhibition, % at 3.7 µM; TR-FRET IN-LEDGF/p75 DNA integration, Eu/Cy5; 0.64% of 370,000 active;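 active means inhibition above the screen-wide mean plus 3 SD, cut at about 13% in these data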;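 further: signal is the Cy5 over europium emission ratio at 671 and 618 nm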
rCAG RNA binder: r(CAG) repeat RNA binding; inhibition, % at 3 µM; 1.3% of 370,000 active; TO-PRO-1 dye displacement fluorescence; AID 651821;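 active means inhibition above the plate cutoff, the mean of all test compounds on that plate plus 3 SD, cut at about 35% in these data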;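 further: higher means more dye released from RNA so lower well fluorescence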
MBD2 DNA inh: MBD2-methylated oligo binding inhibition; TR-FRET, MBD2 binding to methylated oligonucleotide; inhibition, % at 4.4 µM; 0.31% of 370,000 active; in the data active means inhibition above about 13%
CSN deneddyl val: Csn5 (human) deneddylation inhibition, single-concentration validation; shares compounds with CSN deneddyl inh; Csn5 deneddylation of SCF-Nedd8OG, fluorescence polarization, 90 min; inhibition, % at 16.6 µM; 62% of 540 active; in the data active means inhibition above about 50%
MMP2 cntr CSN: MMP-2 (human) inhibition, counter-screen for CSN hits. 33% of 540 active. inhibition, % at 16.6 µM. AID 720655. shares compounds with CSN deneddyl inh. recombinant MMP-2, FRET substrate fluorescence, 60 min;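 active means corrected plate-normalized z-score of 5 or more, or -5 or less, or inhibition of 15% or more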
Thrombin counter: blocks bovine thrombin in a CSN deneddylation counter-screen. shares compounds with CSN deneddyl inh. bovine thrombin cleavage of Ub4-pepOG, fluorescence polarization. inhibition, % at 16.6 µM. 49% of 540 active. AID 720656;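 active means inhibition at or above a set limit, with a fluorescence interference ratio between 0.5 and a set maximum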
Of the large screens only hits and unclear results are named; the others gave an inactive call (follow-up assays come after a bar, where shown). Rows were chosen to be rich in hits. Some 3.1% of all compounds tested hit in one or more screens of this group.

Cc1cc(N2CCN(c3ccc([N+](=O)[O-])c4cccnc34)CC2)c2ccccc2n1	CSN deneddyl inh 59 (no result: UHRF1 binding, LEDGF integ inh, rCAG RNA binder, MBD2 DNA inh) | CSN deneddyl val 105 | MMP2 cntr CSN inactive | Thrombin counter inactive
Nc1ccc(Cn2ccc3c4c(N)nc(N)nc4ccc32)cc1	CSN deneddyl inh 39.4 | CSN deneddyl val 93.4 | MMP2 cntr CSN inactive | Thrombin counter inactive
O=C(O)CN1C(=O)/C(=C\c2cc(Br)ccc2OCc2ccc(Cl)cc2Cl)SC1=S	CSN deneddyl inh 36 (no result: UHRF1 binding, LEDGF integ inh, rCAG RNA binder, MBD2 DNA inh) | CSN deneddyl val inactive | MMP2 cntr CSN inactive | Thrombin counter inactive
N#CC(C#N)=C(N)/C(C#N)=C/c1cc(O)c(O)c(O)c1	CSN deneddyl inh 122 | CSN deneddyl val inactive | MMP2 cntr CSN inactive | Thrombin counter 57
CC(=O)NN1C(=O)/C(=C/c2ccc(Br)o2)SC1=S	CSN deneddyl inh 51 | CSN deneddyl val 96 | MMP2 cntr CSN 19 | Thrombin counter 34
C(=C\c1ccco1)/C1=NN(c2ccccc2)C(c2ccco2)C1 (stereo unspecified)	CSN deneddyl inh 84 (no result: UHRF1 binding, LEDGF integ inh, rCAG RNA binder, MBD2 DNA inh) | CSN deneddyl val 62 | MMP2 cntr CSN inactive | Thrombin counter 31
Cc1cc(C)cc(C(=O)OCCCN(C)C2CN(Cc3cn(Cc4cccc(F)c4)nn3)S(=O)(=O)C2)c1 (stereo unspecified)	none (no result: ATG4B inh, CSN deneddyl inh)
O=C(O)CN1C(=O)/C(=C/C=C/c2ccccc2)SC1=S	none
CCN(CC)S(=O)(=O)c1ccc(N2CCCCC2)c(NC(=O)/C(C#N)=C/c2ccc(OC)cc2)c1	none
CC1=C(C(=O)OC(C)C)C(c2ccc(Cl)cc2)n2c(s/c(=C\c3ccc(OCC(=O)O)cc3)c2=O)=N1 (stereo unspecified)	CSN deneddyl inh 84 | CSN deneddyl val inactive | MMP2 cntr CSN inactive | Thrombin counter inactive
C=CCN1[C@H](C)COc2cc(N3CCSCC3)ccc2S1(=O)=O	none (no result: ATG4B inh, CSN deneddyl inh)
CC(C(=O)O)c1ccc2c(c1)[nH]c1ccc(Cl)cc12 (stereo unspecified)	none
COc1ccc(CN(Cc2ccc(C(=O)O)cc2)C(=S)Nc2ccccc2Cl)cc1OC	none
COc1ccccc1C(=O)NC1CCCCN(Cc2ccc(OC(F)(F)F)cc2)C1=O (stereo unspecified)	none (no result: ATG4B inh, CSN deneddyl inh)
COc1ccc(Nc2nnc(-c3ccc(C(N)=O)cc3)c3ccccc23)cc1	none
CCOc1ccc(/C=C/C2=Cc3c(sc(NC(=O)CSc4n[nH]c(N)n4)c3C#N)C(C)(C)C2)cc1	CSN deneddyl inh 44, rCAG RNA binder 43 | CSN deneddyl val 72 | MMP2 cntr CSN inactive | Thrombin counter 35
C[N+]1=C(/C=C/Nc2ccccc2Cl)C(C)(C)c2ccccc21	none
Cc1cccn2c(=O)c(/C=C3\SC(=S)NC3=O)c(NCCCN3CCOCC3)nc12	CSN deneddyl inh 85 | CSN deneddyl val 81 | MMP2 cntr CSN inactive | Thrombin counter 47
N#C/C(=C/c1ccc(N2CCCCC2)o1)c1cccc(F)c1	none
Cc1ccc(S(=O)(=O)N2[C@@H](c3ccccc3)C(C(=O)O)=CC[C@H]2c2cccc(Cl)c2)cc1	none
CCOc1cc(/C=C2\SC(=S)N(Nc3ccccc3)C2=O)ccc1O	CSN deneddyl inh 37.0 | CSN deneddyl val 74.5 | MMP2 cntr CSN inactive | Thrombin counter 61.2
Cc1cc2nc3s/c(=C/c4ccc(-c5ccccc5C(=O)O)o4)c(=O)n3c2cc1C	CSN deneddyl inh 99.1 | CSN deneddyl val inactive | MMP2 cntr CSN inactive | Thrombin counter 64.0
COC(=O)c1ccc2c(c1)C(C)(C)C(/C=C/c1ccccc1O)=[N+]2C	CSN deneddyl inh 43.8 | CSN deneddyl val 68.1 | MMP2 cntr CSN inactive | Thrombin counter 29.6
CCCN1C=CC(=CC=C(C#N)C#N)C=C1	CSN deneddyl inh 83 | CSN deneddyl val inactive | MMP2 cntr CSN inactive | Thrombin counter 83
COCCCNC(=O)C[C@H]1C[C@@]2(C(=O)OC)C(=C[C@H](COCc3ccccc3)O[C@@H]2C)N(Cc2ccc(Cl)cc2Cl)C1=O	none (no result: ATG4B inh, CSN deneddyl inh)
CCN1/C(=C/c2ccc3cc(C)cc(C)c3[n+]2CC)Sc2cc(C)ccc21	CSN deneddyl inh 81 | CSN deneddyl val inactive | MMP2 cntr CSN 64 | Thrombin counter 23
Nc1cccc2cc(S(=O)(=O)O)ccc12	CSN deneddyl inh 37, UHRF1 binding 47, LEDGF integ inh 39 | CSN deneddyl val 67 | MMP2 cntr CSN inactive | Thrombin counter inactive
COCCNC(=O)/C(C#N)=C/c1ccc(N2CCOCC2)o1	none
CCN(CC)CCNC(=O)c1cc(-c2ccco2)nc2ccccc12	none
O=C1/C(=C/c2ccc(O)c(O)c2)SC(=S)N1Nc1ccccc1	CSN deneddyl inh 54.0 (no result: UHRF1 binding, LEDGF integ inh, rCAG RNA binder, MBD2 DNA inh) | CSN deneddyl val inactive | MMP2 cntr CSN 17.5 | Thrombin counter 53.9
Cc1n[nH]c(C)c1Sc1ccccc1N=Cc1cc(Cl)cc([N+](=O)[O-])c1O	none (no result: UHRF1 binding, LEDGF integ inh, rCAG RNA binder, MBD2 DNA inh)
CC(C)NC(=O)N(C)C[C@@H]1OCc2cn(nn2)CCCC(=O)N([C@@H](C)CO)C[C@H]1C	none (no result: ATG4B inh, CSN deneddyl inh)
CC(=O)Nc1sc2c(c1-c1nc3ccccc3s1)CCOC2	none (no result: ATG4B inh, CSN deneddyl inh, rCAG RNA binder)
COc1cc(/C=C2\SC(=S)N(Nc3ccccc3)C2=O)ccc1O	CSN deneddyl inh 45.6 | CSN deneddyl val 85.3 | MMP2 cntr CSN inactive | Thrombin counter 56.1
CCCCn1c(NS(=O)(=O)c2ccc(C)cc2)c(S(=O)(=O)c2ccccc2)c2nc3ccccc3nc21	CSN deneddyl inh 69 | CSN deneddyl val 101 | MMP2 cntr CSN inactive | Thrombin counter inactive
COc1cccc(/C=N/NC(=O)CSc2ccccc2C)c1O	CSN deneddyl inh 99.8 | CSN deneddyl val 111.9 | MMP2 cntr CSN inactive | Thrombin counter inactive
COc1cc(/C=N/N2C(=O)CSC2=S)cc(Br)c1O	CSN deneddyl inh 118 | CSN deneddyl val inactive | MMP2 cntr CSN 24 | Thrombin counter 88
O=[N+]([O-])c1ccccc1/C=C/C=Nn1c(-c2ccc(F)cc2)n[nH]c1=S	none (no result: ATG4B inh, CSN deneddyl inh)
O=[N+]([O-])c1ccc(/C=C/C2=NN(c3ccccc3)C(c3ccco3)C2)o1 (stereo unspecified)	CSN deneddyl inh 62 | CSN deneddyl val inactive | MMP2 cntr CSN inactive | Thrombin counter 21
COC(=O)c1cc(-c2ccc(F)cc2OCc2ccccc2)c(=O)n2c1CCC2	none (no result: ATG4B inh, CSN deneddyl inh)
COC(=O)C1CN(Cc2ccc(Cl)cc2)CCS(=O)(=O)N1Cc1cn(Cc2ccc(Cl)cc2)nn1 (stereo unspecified)	none (no result: ATG4B inh, CSN deneddyl inh)
N#C/C(=C\c1ccc(N2CCOCC2)o1)C(=O)NC1CCCCC1	CSN deneddyl inh 77.2 | CSN deneddyl val 141.2 | MMP2 cntr CSN inactive | Thrombin counter 64.6
